Structures are written as SMILES.

Data on five compounds can be found in ChEMBL document CHEMBL1125653, “Synthesis and pharmacological evaluation of a major metabolite of ameltolide, a potent anticonvulsant” (1991).

Assay type in all cases: functional
The test system of test [1] is Mus musculus. The experiment in a line: Anticonvulsant effect by horizontal screen assay in mice after peroral administration. The note with it: po, in the assay text read “Neurological impairment” for “Anticonvulsant effect”. An outline of the steps:
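Neurological impairment in previously trained male CF-1 mice (18–26 g) after oral dosing in 5% acacia/water (0.01 mL/g; 1.5 h food and water deprivation). Each mouse placed on a 13 × 13 cm no. 4 mesh wire screen, which was rotated 180°. Scored on whether it climbed back to the top within 1 min. Groups of 12 per dose; ED50 with 95% confidence limits.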

The subject of test [2] is Mus musculus. The test can be described thus: Anticonvulsant effect by maximal electroshock assay in mice after peroral administration. The conditions noted are these: po. An outline of the steps:
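Male CF-1 mice, 18–26 g, fasted from food and water 1.5 h; compounds suspended in 5% acacia/water, given orally at 0.01 mL/g. Tested at each compound's time of peak effect. MES: 50 mA ac for 0.1 s via corneal electrodes; protection = no hindlimb tonic extension. Groups of 12 mice at several doses; ED50 and 95% confidence limits computed from dose–effect data.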

The subject of test [3] is Mus musculus. The test can be described thus: Time to peak anticonvulsant effect was measured after oral dosing in mice. A digest of the protocol: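 Time to peak anticonvulsant effect in MES-tested male CF-1 mice after oral dosing (5% acacia/water suspension, 0.01 mL/g, 1.5 h fasted). Used to set the test time for the oral ED50 determinations.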
Test [4] has as its system Mus musculus. The test can be described thus: Anticonvulsant effect by maximal electroshock assay in mice after intravenous administration. A digest of the protocol:
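Male CF-1 mice, 18–26 g. Compounds dissolved in 2.5% ethanol–2.5% emulphor/water and injected into the tail vein 5 min before MES: 50 mA ac, 0.1 s, corneal electrodes. Absence of tonic hindlimb extension scored as protection. Groups of 12 mice per dose; ED50 with 95% confidence limits calculated from dose–effect data.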
For orientation: In the maximal electroshock model the usual endpoint is tonic extension of the hind limbs.

Test [5] is described as follows: Protective index measured as the ratio of HS ED50/MES ED50 values. A digest of the protocol: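 Ratio of oral horizontal-screen ED50 to oral MES ED50 in male CF-1 mice. Both ED50s were derived from groups of 12 mice given compound suspended in 5% acacia/water.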

As for `O=C1NC(=O)C(c2ccccc2)(c2ccccc2)N1` [PHENYTOIN], the values for the ED50 in test [1] and in test [2] were 83.7 mg/kg and 8.1 mg/kg, respectively. This compound also gave a TPE in test [3] of 2 h.
For the compound `CC(=O)Nc1ccc(C(=O)Nc2c(C)cccc2CO)cc1`, the ED50 – broadly, the dose that gives a 50% effect, or the effect in half of the subjects – was greater than 80 mg/kg in test [4] and greater than 100 mg/kg in test [2]. In test [3], this compound yielded a TPE of 1 h.
Take `CC(=O)Nc1ccc(C(=O)Nc2c(C)cccc2C)cc1`: the ED50 in test [1] was 96.4 mg/kg; in test [4], 19.9 mg/kg; in test [2] it was 4.7 mg/kg. In addition, the TPE in test [3] turned out to be 2 h. In addition, in test [5], the Protective index was 21.
On to `Cc1cccc(CO)c1NC(=O)c1ccc(N)cc1`, for which the values for the ED50 in test [1], in test [4] and in test [2] were 66 mg/kg, 3.9 mg/kg and 10.9 mg/kg, respectively. The compound also came in with a TPE in test [3] of 1 h. Also, in test [5], the Protective index amounted to 6.
Regarding `Cc1cccc(C)c1NC(=O)c1ccc(N)cc1` [AMELTOLIDE], the ED50 in test [1] is 23 mg/kg; in test [4], 19.9 mg/kg; in test [2] it was 1.4 mg/kg. Besides, in test [3], the TPE was 0.5 h. Moreover, in test [5], the Protective index worked out at 13.
